# Measured values from ChEMBL document CHEMBL4152256, “Structure-activity relationship of new antimalarial 1-aryl-3-susbtituted propanol derivatives: Synthesis, preliminary toxicity profiling, parasite life cycle stage studies, target exploration, and targeted delivery” (Eur J Med Chem, 2018).
# Tests used:
# [1] = Selectivity index, ratio of CC50 for human HepG2A16 cells by MTT assay to IC50 for multidrug-resistant Plasmodium falciparum FCR-3; format: toxicity; conditions: HepG2A16 cells, read-out: Ratio CC50/IC50
# In short: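 HepG2-A16 human hepatoma cells were tested by MTT viability assay to give CC50. Blood-stage activity was measured against the multidrug-resistant P. falciparum FCR-3 strain by [3H]-hypoxanthine incorporation to give IC50. SI = CC50 HepG2 / FCR-3 IC50.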
# Plasmodium falciparum [2] = assay: Antiplasmodial activity against multidrug-resistant Plasmodium falciparum FCR-3 by [3H]-hypoxanthine incorporation assay; format: functional, organism-based, FCR-3/Gambia; conditions: Plasmodium falciparum, FCR-3/Gambia
# In short: (§1)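 Blood-stage P. falciparum 3D7 and FCR-3 were tested by a modified [3H]-hypoxanthine incorporation assay. Chloroquine was the reference in all runs.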
# [3] = Cytotoxicity against human HepG2A16 cells by MTT assay; format: cell-based; conditions: HepG2A16 cells
# In short: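 MTT viability assay on HepG2-A16 cells, giving CC50 values.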
# Plasmodium falciparum [4] = assay: Antiplasmodial activity against chloroquine-sensitive Plasmodium falciparum 3D7 by [3H]-hypoxanthine incorporation assay; format: functional, organism-based; conditions: Plasmodium falciparum, 3D7; in short: as §1
# [5] = Genotoxicity in Salmonella typhimurium TA1535 harboring pSK1002 assessed as umu gene induction at 0.031 mg/ml in absence of Sprague-Dawley rat liver S9 fraction after by SOS/umu assay relative to control; format: toxicity, organism-based; conditions: salmonella enterica subsp. enterica serovar typhimurium, read-out: FC
# [6] = Genotoxicity in Salmonella typhimurium TA1535 harboring pSK1002 assessed as survival at 0.001 mg/ml in presence of Sprague-Dawley rat liver S9 fraction after by SOS/umu assay relative to control; format: toxicity, organism-based; conditions: salmonella enterica subsp. enterica serovar typhimurium, read-out: Survival
# [7] = Genotoxicity in Salmonella typhimurium TA1535 harboring pSK1002 assessed as survival at 0.004 mg/ml in presence of Sprague-Dawley rat liver S9 fraction after by SOS/umu assay relative to control; format: toxicity, organism-based; conditions: salmonella enterica subsp. enterica serovar typhimurium, read-out: Survival
# [8] = Genotoxicity in Salmonella typhimurium TA1535 harboring pSK1002 assessed as umu gene induction at 0.001 mg/ml in absence of Sprague-Dawley rat liver S9 fraction after by SOS/umu assay relative to control; format: toxicity, organism-based; conditions: salmonella enterica subsp. enterica serovar typhimurium, read-out: FC
# [9] = Genotoxicity in Salmonella typhimurium TA1535 harboring pSK1002 assessed as umu gene induction at 0.004 mg/ml in absence of Sprague-Dawley rat liver S9 fraction after by SOS/umu assay relative to control; format: toxicity, organism-based; conditions: salmonella enterica subsp. enterica serovar typhimurium, read-out: FC
# [10] = Genotoxicity in Salmonella typhimurium TA1535 harboring pSK1002 assessed as umu gene induction at 0.001 mg/ml in presence of Sprague-Dawley rat liver S9 fraction after by SOS/umu assay relative to control; format: toxicity, organism-based; conditions: salmonella enterica subsp. enterica serovar typhimurium, read-out: FC
# [11] = Genotoxicity in Salmonella typhimurium TA1535 harboring pSK1002 assessed as umu gene induction at 0.002 mg/ml in absence of Sprague-Dawley rat liver S9 fraction after by SOS/umu assay relative to control; format: toxicity, organism-based; conditions: salmonella enterica subsp. enterica serovar typhimurium, read-out: FC
# [12] = Genotoxicity in Salmonella typhimurium TA1535 harboring pSK1002 assessed as umu gene induction at 0.016 mg/ml in absence of Sprague-Dawley rat liver S9 fraction after by SOS/umu assay relative to control; format: toxicity, organism-based; conditions: salmonella enterica subsp. enterica serovar typhimurium, read-out: FC
# [13] = Genotoxicity in Salmonella typhimurium TA1535 harboring pSK1002 assessed as umu gene induction at 0.031 mg/ml in presence of Sprague-Dawley rat liver S9 fraction after by SOS/umu assay relative to control; format: toxicity, organism-based; conditions: salmonella enterica subsp. enterica serovar typhimurium, read-out: FC
# [14] = Genotoxicity in Salmonella typhimurium TA1535 harboring pSK1002 assessed as survival at 0.031 mg/ml in presence of Sprague-Dawley rat liver S9 fraction after by SOS/umu assay relative to control; format: toxicity, organism-based; conditions: salmonella enterica subsp. enterica serovar typhimurium, read-out: Survival
# [15] = Genotoxicity in Salmonella typhimurium TA1535 harboring pSK1002 assessed as survival at 0.031 mg/ml in absence of Sprague-Dawley rat liver S9 fraction after by SOS/umu assay relative to control; format: toxicity, organism-based; conditions: salmonella enterica subsp. enterica serovar typhimurium, read-out: Survival
# [16] = Genotoxicity in Salmonella typhimurium TA1535 harboring pSK1002 assessed as survival at 0.002 mg/ml in absence of Sprague-Dawley rat liver S9 fraction after by SOS/umu assay relative to control; format: toxicity, organism-based; conditions: salmonella enterica subsp. enterica serovar typhimurium, read-out: Survival
# [17] = Genotoxicity in Salmonella typhimurium TA1535 harboring pSK1002 assessed as survival at 0.001 mg/ml in absence of Sprague-Dawley rat liver S9 fraction after by SOS/umu assay relative to control; format: toxicity, organism-based; conditions: salmonella enterica subsp. enterica serovar typhimurium, read-out: Survival
# [18] = Genotoxicity in Salmonella typhimurium TA1535 harboring pSK1002 assessed as survival at 0.002 mg/ml in presence of Sprague-Dawley rat liver S9 fraction after by SOS/umu assay relative to control; format: toxicity, organism-based; conditions: salmonella enterica subsp. enterica serovar typhimurium, read-out: Survival
# [19] = Genotoxicity in Salmonella typhimurium TA1535 harboring pSK1002 assessed as umu gene induction at 0.002 mg/ml in presence of Sprague-Dawley rat liver S9 fraction after by SOS/umu assay relative to control; format: toxicity, organism-based; conditions: salmonella enterica subsp. enterica serovar typhimurium, read-out: FC
# [20] = Genotoxicity in Salmonella typhimurium TA1535 harboring pSK1002 assessed as survival at 0.004 mg/ml in absence of Sprague-Dawley rat liver S9 fraction after by SOS/umu assay relative to control; format: toxicity, organism-based; conditions: salmonella enterica subsp. enterica serovar typhimurium, read-out: Survival
# [21] = Genotoxicity in Salmonella typhimurium TA1535 harboring pSK1002 assessed as survival at 0.008 mg/ml in presence of Sprague-Dawley rat liver S9 fraction after by SOS/umu assay relative to control; format: toxicity, organism-based; conditions: salmonella enterica subsp. enterica serovar typhimurium, read-out: Survival
# [22] = Genotoxicity in Salmonella typhimurium TA1535 harboring pSK1002 assessed as survival at 0.016 mg/ml in absence of Sprague-Dawley rat liver S9 fraction after by SOS/umu assay relative to control; format: toxicity, organism-based; conditions: salmonella enterica subsp. enterica serovar typhimurium, read-out: Survival
# [23] = Genotoxicity in Salmonella typhimurium TA1535 harboring pSK1002 assessed as umu gene induction at 0.016 mg/ml in presence of Sprague-Dawley rat liver S9 fraction after by SOS/umu assay relative to control; format: toxicity, organism-based; conditions: salmonella enterica subsp. enterica serovar typhimurium, read-out: FC
# [24] = Genotoxicity in Salmonella typhimurium TA1535 harboring pSK1002 assessed as survival at 0.008 mg/ml in absence of Sprague-Dawley rat liver S9 fraction after by SOS/umu assay relative to control; format: toxicity, organism-based; conditions: salmonella enterica subsp. enterica serovar typhimurium, read-out: Survival
# [25] = Genotoxicity in Salmonella typhimurium TA1535 harboring pSK1002 assessed as survival at 0.016 mg/ml in presence of Sprague-Dawley rat liver S9 fraction after by SOS/umu assay relative to control; format: toxicity, organism-based; conditions: salmonella enterica subsp. enterica serovar typhimurium, read-out: Survival
# [26] = Genotoxicity in Salmonella typhimurium TA1535 harboring pSK1002 assessed as umu gene induction at 0.008 mg/ml in presence of Sprague-Dawley rat liver S9 fraction after by SOS/umu assay relative to control; format: toxicity, organism-based; conditions: salmonella enterica subsp. enterica serovar typhimurium, read-out: FC
# [27] = Genotoxicity in Salmonella typhimurium TA1535 harboring pSK1002 assessed as umu gene induction at 0.004 mg/ml in presence of Sprague-Dawley rat liver S9 fraction after by SOS/umu assay relative to control; format: toxicity, organism-based; conditions: salmonella enterica subsp. enterica serovar typhimurium, read-out: FC
# [28] = Genotoxicity in Salmonella typhimurium TA1535 harboring pSK1002 assessed as umu gene induction at 0.008 mg/ml in absence of Sprague-Dawley rat liver S9 fraction after by SOS/umu assay relative to control; format: toxicity, organism-based; conditions: salmonella enterica subsp. enterica serovar typhimurium, read-out: FC
smiles,measurement,setting,value
COc1ccc(C(O)CCN2CC=C(c3ccc(F)cc3)CC2)cc1 (stereo unspecified),selectivity ratio,[1],13
same,IC50,Plasmodium falciparum [2],11.5 µM
same,CC50,[3],152 µM
same,IC50,Plasmodium falciparum [4],18.2 µM
OC(CCN1CC=C(c2ccc(F)cc2)CC1)c1ccc(Br)cc1 (stereo unspecified),selectivity ratio,[1],41
same,IC50,Plasmodium falciparum [2],2.68 µM
same,CC50,[3],109 µM
same,IC50,Plasmodium falciparum [4],5.42 µM
OC(CCN1CCN(c2ccc(C(F)(F)F)cc2)CC1)c1ccc(F)c2ccccc12 (stereo unspecified),IC50,Plasmodium falciparum [2],0.93 µM
COc1ccccc1N1CCN(CCC(O)c2ccc3ccccc3c2)CC1 (stereo unspecified),selectivity ratio,[1],36
same,IC50,Plasmodium falciparum [2],2.63 µM
same,CC50,[3],95 µM
same,IC50,Plasmodium falciparum [4],4.08 µM
COc1ccc(C(O)CCN2CC=C(c3ccc(F)cc3)CC2)c(OC)c1 (stereo unspecified),selectivity ratio,[1],10
same,IC50,Plasmodium falciparum [2],9.48 µM
same,CC50,[3],91.4 µM
same,IC50,Plasmodium falciparum [4],24.1 µM
N#Cc1ccc(C(O)CCNC2CCN(c3ccc([N+](=O)[O-])cc3C(F)(F)F)CC2)cc1 (stereo unspecified),selectivity ratio,[1],11
same,IC50,Plasmodium falciparum [2],2.02 µM
same,CC50,[3],23 µM
same,IC50,Plasmodium falciparum [4],4.22 µM
COc1ccc(C(O)CCN2CCN(c3ccccc3OC)CC2)cc1 (stereo unspecified),selectivity ratio,[1],46
same,IC50,Plasmodium falciparum [2],7.98 µM
same,CC50,[3],371 µM
same,IC50,Plasmodium falciparum [4],10.5 µM
O=[N+]([O-])c1cc(C(F)(F)F)ccc1N1CCN(CCC(O)c2ccc(F)c3ccccc23)CC1 (stereo unspecified),IC50,Plasmodium falciparum [2],5 µM
OC(CCN1CC=C(c2ccc(F)cc2)CC1)c1ccc(Cl)cc1 (stereo unspecified),selectivity ratio,[1],48
same,IC50,Plasmodium falciparum [2],2.29 µM
same,CC50,[3],110 µM
same,IC50,Plasmodium falciparum [4],3.57 µM
OC(CCN1CC=C(c2ccc(F)cc2)CC1)c1ccc(F)c(F)c1 (stereo unspecified),selectivity ratio,[1],48
same,IC50,Plasmodium falciparum [2],2.01 µM
same,CC50,[3],97 µM
same,IC50,Plasmodium falciparum [4],2.79 µM
O=[N+]([O-])c1ccc(N2CCN(CCC(O)c3ccc(F)c4ccccc34)CC2)c(C(F)(F)F)c1 (stereo unspecified),IC50,Plasmodium falciparum [2],0.5 µM
O=[N+]([O-])c1ccc(N2CCC(NCCC(O)c3ccc(F)c(Cl)c3)CC2)c(C(F)(F)F)c1 (stereo unspecified),selectivity ratio,[1],9
same,IC50,Plasmodium falciparum [2],0.51 µM
same,CC50,[3],4.61 µM
same,IC50,Plasmodium falciparum [4],0.71 µM
COC(=O)c1ccc(C(O)CCN2CC=C(c3ccc(F)cc3)CC2)cc1 (stereo unspecified),fold induction at 0.031 mg/ml,[5],0.9
same,viability at 0.001 mg/ml,[6],110%
same,viability at 0.004 mg/ml,[7],101%
same,fold induction at 0.001 mg/ml,[8],0.7
same,selectivity ratio,[1],451
same,fold induction at 0.004 mg/ml,[9],0.8
same,fold induction at 0.001 mg/ml,[10],0.8
same,fold induction at 0.002 mg/ml,[11],0.9
same,fold induction at 0.016 mg/ml,[12],1
same,fold induction at 0.031 mg/ml,[13],0.7
same,viability at 0.031 mg/ml,[14],138%
same,viability at 0.031 mg/ml,[15],94.4%
same,IC50,Plasmodium falciparum [2],1.13 µM
same,CC50,[3],509 µM
same,viability at 0.002 mg/ml,[16],109%
same,viability at 0.001 mg/ml,[17],124%
same,viability at 0.002 mg/ml,[18],103%
same,fold induction at 0.002 mg/ml,[19],1
same,viability at 0.004 mg/ml,[20],99.4%
same,viability at 0.008 mg/ml,[21],104%
same,viability at 0.016 mg/ml,[22],89.4%
same,fold induction at 0.016 mg/ml,[23],1
same,viability at 0.008 mg/ml,[24],97.5%
same,viability at 0.016 mg/ml,[25],103%
same,fold induction at 0.008 mg/ml,[26],1
same,IC50,Plasmodium falciparum [4],10.5 µM
same,fold induction at 0.004 mg/ml,[27],0.9
same,fold induction at 0.008 mg/ml,[28],0.9
O=[N+]([O-])c1ccc(N2CCC(NCCC(O)c3ccc(F)c(F)c3)CC2)c(C(F)(F)F)c1 (stereo unspecified),selectivity ratio,[1],25
same,IC50,Plasmodium falciparum [2],0.53 µM
same,CC50,[3],13.3 µM
same,IC50,Plasmodium falciparum [4],0.67 µM
COc1ccccc1N1CCN(CCC(O)c2ccccc2)CC1 (stereo unspecified),selectivity ratio,[1],> 39
same,IC50,Plasmodium falciparum [2],15.7 µM
same,CC50,[3],> 612 µM
same,IC50,Plasmodium falciparum [4],13.9 µM
COc1ccccc1N1CCN(CCC(O)c2ccc(-c3ccccc3)cc2)CC1 (stereo unspecified),selectivity ratio,[1],9
same,IC50,Plasmodium falciparum [2],2.78 µM
same,CC50,[3],24.4 µM
same,IC50,Plasmodium falciparum [4],7.25 µM
OC(CCN1CC=C(c2ccc(F)cc2)CC1)c1ccccc1 (stereo unspecified),selectivity ratio,[1],13
same,IC50,Plasmodium falciparum [2],9.04 µM
same,CC50,[3],121 µM
same,IC50,Plasmodium falciparum [4],10.6 µM
OC(CCN1CC=C(c2ccc(F)cc2)CC1)c1ccc(F)c(Cl)c1 (stereo unspecified),selectivity ratio,[1],8
same,IC50,Plasmodium falciparum [2],7.06 µM
same,CC50,[3],54.1 µM
same,IC50,Plasmodium falciparum [4],2.27 µM
O=[N+]([O-])c1ccc(N2CCC(NCCC(O)c3ccccc3)CC2)c(C(F)(F)F)c1 (stereo unspecified),selectivity ratio,[1],15
same,IC50,Plasmodium falciparum [2],1.8 µM
same,CC50,[3],27.6 µM
same,IC50,Plasmodium falciparum [4],4.42 µM
